Source: ChEMBL document CHEMBL4177556, “Novel 5-HT7R antagonists, arylsulfonamide derivatives of (aryloxy)propyl piperidines: Add-on effect to the antidepressant activity of SSRI and DRI, and pro-cognitive profile” (Bioorg Med Chem, 2017)
One block for each compound: values may come before it. Active and inactive are the calls of the source.

How the values were obtained:
Mus musculus [1] = test: Antidepressant-like activity in Swiss albino mouse assessed as decrease in immobility time at 0.312 mg/kg cotreated with 1.25 mg/kg of bupropion measured during last 4 mins of 6 mins test by forced swim test; assay type: functional, organism-based
Outline: (§1)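 Male Swiss albino mice, 7–10 per group. Test compound (i.p., 60 min pre-test) co-given with reboxetine or bupropion (60 min) or escitalopram (30 min), all in distilled water at 10 ml/kg. Placed in a water cylinder (10 cm water, 23–25 °C) for 6 min; immobility scored over the last 4 min by a blinded observer. Two-way ANOVA with Bonferroni.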

Homo sapiens = organism: Homo sapiens; test: Selectivity ratio of Ki for human 5-HT1A receptor to Ki for human 5-HT7b receptor
[2] = target: T1, 5-hydroxytryptamine receptor 7 (Homo sapiens, UniProt P34969); test: Displacement of [3H]-5-CT from human 5-HT7b receptor expressed in HEK293 cells after 1 hr by microbeta counting analysis; assay type: cell-based
T1 sequence (P34969 whole entry): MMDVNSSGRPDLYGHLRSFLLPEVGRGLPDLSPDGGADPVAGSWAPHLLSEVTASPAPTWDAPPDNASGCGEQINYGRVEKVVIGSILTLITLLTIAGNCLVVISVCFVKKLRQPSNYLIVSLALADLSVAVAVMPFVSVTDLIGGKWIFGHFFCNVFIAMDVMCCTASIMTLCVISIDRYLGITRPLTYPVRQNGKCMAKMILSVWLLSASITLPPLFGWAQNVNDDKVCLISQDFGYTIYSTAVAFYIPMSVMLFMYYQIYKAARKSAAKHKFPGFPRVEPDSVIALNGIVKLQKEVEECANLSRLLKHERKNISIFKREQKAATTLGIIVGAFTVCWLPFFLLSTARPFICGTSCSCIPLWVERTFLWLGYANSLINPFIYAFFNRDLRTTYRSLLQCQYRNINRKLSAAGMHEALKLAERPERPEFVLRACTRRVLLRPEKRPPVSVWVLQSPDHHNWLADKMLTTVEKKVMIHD
Outline: (§2)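 Membranes from stably transfected HEK293 or CHO-K1 cells, homogenized, centrifuged twice at 35,000g, with 15 min at 37 °C in between. Receptor-specific Tris-HCl buffers with MgCl2, plus EDTA, pargyline or ascorbate as applicable. Incubated 1 h at 37 °C (5-HT1A at room temperature), filtered, and bound radioactivity counted.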

[3] = target: 5-hydroxytryptamine receptor 2A (Homo sapiens, UniProt P28223); test: Displacement of [3H]-Ketanserin from human 5-HT2A receptor expressed in HEK293 or CHO-K1 cells after 1 hr by microbeta counting analysis; assay type: cell-based; outline: as §2
Sequence of 5-hydroxytryptamine receptor 2A (P28223 whole entry): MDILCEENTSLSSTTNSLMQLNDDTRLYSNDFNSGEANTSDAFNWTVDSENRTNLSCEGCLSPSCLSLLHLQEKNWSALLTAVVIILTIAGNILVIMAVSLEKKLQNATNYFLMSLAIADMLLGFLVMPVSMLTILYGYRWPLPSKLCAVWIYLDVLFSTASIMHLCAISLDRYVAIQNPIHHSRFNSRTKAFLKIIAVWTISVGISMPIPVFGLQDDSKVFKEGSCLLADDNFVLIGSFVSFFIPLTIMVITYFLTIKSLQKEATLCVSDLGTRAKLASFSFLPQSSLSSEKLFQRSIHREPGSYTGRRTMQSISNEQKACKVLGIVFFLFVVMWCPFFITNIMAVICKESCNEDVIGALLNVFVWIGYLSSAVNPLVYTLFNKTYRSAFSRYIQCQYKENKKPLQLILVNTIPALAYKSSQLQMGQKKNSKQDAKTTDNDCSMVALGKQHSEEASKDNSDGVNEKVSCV

D(2) dopamine receptor = D(2) dopamine receptor (Homo sapiens, UniProt P14416); test: Displacement of [3H]-Raclopride from human dopamine D2L receptor expressed in HEK293 or CHO-K1 cells after 1 hr by microbeta counting analysis; assay type: cell-based; outline: as §2
Sequence of D(2) dopamine receptor (P14416 whole entry): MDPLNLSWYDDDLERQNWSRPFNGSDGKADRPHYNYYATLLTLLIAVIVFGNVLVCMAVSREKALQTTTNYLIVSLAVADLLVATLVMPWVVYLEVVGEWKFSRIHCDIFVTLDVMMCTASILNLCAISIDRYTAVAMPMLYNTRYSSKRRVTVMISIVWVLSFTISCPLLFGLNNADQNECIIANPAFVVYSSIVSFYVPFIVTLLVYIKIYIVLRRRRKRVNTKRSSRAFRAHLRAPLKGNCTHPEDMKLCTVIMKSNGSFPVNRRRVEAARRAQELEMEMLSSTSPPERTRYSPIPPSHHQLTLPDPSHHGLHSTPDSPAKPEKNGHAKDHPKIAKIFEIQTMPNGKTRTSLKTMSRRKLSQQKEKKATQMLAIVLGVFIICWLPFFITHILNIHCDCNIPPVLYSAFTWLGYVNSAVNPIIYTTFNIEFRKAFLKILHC

[4] = target: Sodium-dependent dopamine transporter (Homo sapiens) (UniProt Q01959); test: Displacement of [3H]BTCP from recombinant human DAT at 1 uM after 120 mins by scintillation counting analysis relative to control
Sequence of Sodium-dependent dopamine transporter (Homo sapiens) (Q01959 whole entry): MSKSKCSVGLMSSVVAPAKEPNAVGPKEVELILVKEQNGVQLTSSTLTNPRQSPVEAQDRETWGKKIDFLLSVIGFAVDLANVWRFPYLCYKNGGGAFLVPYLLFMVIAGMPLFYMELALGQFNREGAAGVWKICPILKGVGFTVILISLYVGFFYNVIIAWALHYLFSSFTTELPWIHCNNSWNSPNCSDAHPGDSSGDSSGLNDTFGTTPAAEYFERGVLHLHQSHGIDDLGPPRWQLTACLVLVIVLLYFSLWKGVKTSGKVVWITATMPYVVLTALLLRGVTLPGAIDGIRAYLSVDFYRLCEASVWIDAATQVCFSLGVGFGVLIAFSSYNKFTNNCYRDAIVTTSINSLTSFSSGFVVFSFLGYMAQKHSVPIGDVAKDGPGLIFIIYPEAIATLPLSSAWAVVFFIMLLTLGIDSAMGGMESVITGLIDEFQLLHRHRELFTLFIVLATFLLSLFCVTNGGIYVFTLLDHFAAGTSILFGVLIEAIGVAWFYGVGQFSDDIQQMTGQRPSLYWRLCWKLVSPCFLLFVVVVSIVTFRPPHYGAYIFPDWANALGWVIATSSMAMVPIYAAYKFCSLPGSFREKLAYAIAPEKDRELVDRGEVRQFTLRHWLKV
Outline: (§3)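 Transporter and α1-adrenergic binding run externally by Eurofins Cerep using their standard protocols. Reported as % inhibition of control specific binding.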

Rattus norvegicus = test: Cognitive enhancement effect in Sprague-Dawley rat memory impairment model assessed as reversal of natural forgetting impairment administered ip 30 mins prior to test measured after 24 hrs by novel object recognition test; assay type: functional, organism-based
Outline: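 Male Sprague–Dawley rats (about 250 g), handled and acclimatized. Habituated to an open field arena (25 lx) for 5 min, 24 h before testing. Two 3-min trials (T1, T2) separated by a 24 h inter-trial interval. Drug given i.p. 30 min before T1. Object exploration video-tracked; discrimination index = (EB−EA)/(EA+EB).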

Mus musculus [5] = test: Antidepressant-like activity in C57BL/6J mouse assessed as decrease in immobility time at 2.5 mg/kg measured during 6 mins session by tail suspension test; assay type: functional, organism-based
Outline: (§4)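 Male C57BL/6J mice (22–26 g), 7–9 per group. Compound in distilled water, i.p. at 10 ml/kg, 60 min before test. Mice suspended by tail from a strain-gauge hook for 6 min. Struggling episodes, average event force and immobility (force below 0.20 N threshold) recorded automatically. One-way ANOVA with Bonferroni; mean ± SEM.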

[6] = target: Sodium-dependent serotonin transporter (Homo sapiens) (UniProt P31645); test: Displacement of [3H]imipramine from recombinant human SERT at 1 uM after 60 mins by scintillation counting analysis relative to control; outline: as §3
Sequence of Sodium-dependent serotonin transporter (Homo sapiens) (P31645 whole entry, looked up): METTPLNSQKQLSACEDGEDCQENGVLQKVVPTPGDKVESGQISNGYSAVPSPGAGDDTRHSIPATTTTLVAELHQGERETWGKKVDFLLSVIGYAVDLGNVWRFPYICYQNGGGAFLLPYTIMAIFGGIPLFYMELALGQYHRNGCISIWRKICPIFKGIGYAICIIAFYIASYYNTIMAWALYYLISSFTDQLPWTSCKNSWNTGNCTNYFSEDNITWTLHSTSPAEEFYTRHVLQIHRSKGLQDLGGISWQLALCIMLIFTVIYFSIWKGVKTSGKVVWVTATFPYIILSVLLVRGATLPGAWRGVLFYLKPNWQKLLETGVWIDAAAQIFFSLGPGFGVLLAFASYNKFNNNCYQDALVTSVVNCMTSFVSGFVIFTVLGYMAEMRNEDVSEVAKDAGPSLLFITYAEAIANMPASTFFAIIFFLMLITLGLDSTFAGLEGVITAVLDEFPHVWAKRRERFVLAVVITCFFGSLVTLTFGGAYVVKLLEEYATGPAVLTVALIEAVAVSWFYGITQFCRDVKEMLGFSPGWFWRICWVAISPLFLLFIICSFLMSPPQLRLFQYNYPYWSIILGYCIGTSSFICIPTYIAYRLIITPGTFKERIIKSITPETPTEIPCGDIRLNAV

Mus musculus [7] = test: Toxicity in mouse assessed as effect on spontaneous locomotory activity at 0.312 to 2.5 mg/kg, ip administered 60 mins prior to testing measured for 6 mins; assay type: organism-based; conditions: in vivo, 0.1 h
Outline: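 Swiss albino or C57BL/6J mice habituated 30 min in activity cages. Ambulation counted from 2–6 min (matching the swim test) or over 6 min (matching the tail suspension test) with an infrared multi-channel activity monitor. Dosing i.p. as for the behavioral tests.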

Mus musculus [8] = test: Antidepressant-like activity in Swiss albino mouse assessed as decrease in immobility time at 0.312 mg/kg cotreated with 0.625 mg/kg of escitalopram measured during last 4 mins of 6 mins test by forced swim test relative to control; assay type: functional; design: scale not given: the % may be the effect or the level left; outline: as §1
[9] = target: T2, 5-hydroxytryptamine receptor 1A (Homo sapiens, UniProt P08908); test: Displacement of [3H]-8-OH-DPAT from human 5-HT1A receptor expressed in HEK293 or CHO-K1 cells after 1 hr by microbeta counting analysis; assay type: cell-based; outline: as §2
T2 sequence (P08908 whole entry): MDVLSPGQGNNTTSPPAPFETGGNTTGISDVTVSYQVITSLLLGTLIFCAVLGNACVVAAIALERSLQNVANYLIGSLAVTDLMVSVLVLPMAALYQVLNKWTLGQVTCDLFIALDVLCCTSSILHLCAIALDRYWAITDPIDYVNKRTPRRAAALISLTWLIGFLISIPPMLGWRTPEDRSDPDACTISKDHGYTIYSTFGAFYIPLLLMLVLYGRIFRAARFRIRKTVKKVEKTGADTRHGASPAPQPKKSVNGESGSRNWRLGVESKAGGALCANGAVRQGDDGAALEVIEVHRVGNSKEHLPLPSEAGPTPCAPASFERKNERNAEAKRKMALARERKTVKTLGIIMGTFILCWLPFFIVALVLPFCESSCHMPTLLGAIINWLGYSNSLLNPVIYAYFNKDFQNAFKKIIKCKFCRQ

[10] = target: 5-hydroxytryptamine receptor 6 (Homo sapiens, UniProt P50406); test: Displacement of [3H]-LSD from human 5-HT6 receptor expressed in HEK293 or CHO-K1 cells after 1 hr by microbeta counting analysis; assay type: cell-based; outline: as §2
Sequence of 5-hydroxytryptamine receptor 6 (P50406 whole entry): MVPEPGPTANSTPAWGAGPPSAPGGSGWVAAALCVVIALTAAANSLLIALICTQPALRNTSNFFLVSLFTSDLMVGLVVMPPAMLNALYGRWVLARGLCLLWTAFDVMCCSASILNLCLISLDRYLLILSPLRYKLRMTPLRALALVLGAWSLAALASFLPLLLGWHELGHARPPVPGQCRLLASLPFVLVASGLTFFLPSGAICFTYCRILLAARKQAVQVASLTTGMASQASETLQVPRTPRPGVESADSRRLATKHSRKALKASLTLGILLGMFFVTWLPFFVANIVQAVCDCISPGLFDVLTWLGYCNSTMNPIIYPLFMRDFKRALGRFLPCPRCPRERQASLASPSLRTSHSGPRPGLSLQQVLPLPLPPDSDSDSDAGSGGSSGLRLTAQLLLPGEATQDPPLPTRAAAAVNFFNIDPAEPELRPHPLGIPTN

Mus musculus [11] = test: Antidepressant-like activity in C57BL/6J mouse assessed as increase in force of fights at 2.5 mg/kg measured during 6 mins session by tail suspension test; assay type: functional, organism-based; outline: as §4
Mus musculus [12] = test: Antidepressant-like activity in Swiss albino mouse assessed as decrease in immobility time at 0.625 to 2.5 mg/kg measured during last 4 mins of 6 mins test by forced swim test relative to control; assay type: functional; design: scale not given: the % may be the effect or the level left
Outline: (§5)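 Porsolt swim test in male Swiss albino mice (22–26 g), 7–10 per dose, each used once, run 09:00–14:00 by a blinded observer. Drugs in distilled water, i.p. at 10 ml/kg: escitalopram 30 min before test, others 60 min. Immobility scored during the last 4 min of a 6 min swim at 23–25 °C. One-way ANOVA with Bonferroni vs vehicle.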

Mus musculus [13] = test: Antidepressant-like activity in C57BL/6J mouse assessed as increase in number of fight episodes at 1.25 mg/kg measured during 6 mins session by tail suspension test; assay type: functional, organism-based; outline: as §4
[14] = target: T1, 5-hydroxytryptamine receptor 7; test: Antagonist activity at human 5-HT7b receptor expressed in HEK293 cells assessed as inhibition of 5-CT induced cAMP accumulation after 30 mins by LANCE based TR-FRET assay; assay type: functional, cell-based
Outline: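 Stable 5-HT7 HEK293 cells in DMEM with 10% dialysed FBS and G418, harvested at 90% confluence, washed in warm PBS, and resuspended in HBSS/5 mM HEPES/0.5 mM IBMX/0.1% BSA. Compound incubated with cells for 30 min at room temperature against 5-CT (10 nM). Cells lysed with Eu-cAMP/ULight-anti-cAMP for 1 h at room temperature, then LANCE cAMP read-out. Triplicate at 8 concentrations.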

[15] = target: Sodium-dependent noradrenaline transporter (Homo sapiens) (UniProt P23975); test: Displacement of [3H]nisoxetine from recombinant human NET at 1 uM after 120 mins by scintillation counting analysis relative to control; outline: as §3
Sequence of Sodium-dependent noradrenaline transporter (Homo sapiens) (P23975 whole entry): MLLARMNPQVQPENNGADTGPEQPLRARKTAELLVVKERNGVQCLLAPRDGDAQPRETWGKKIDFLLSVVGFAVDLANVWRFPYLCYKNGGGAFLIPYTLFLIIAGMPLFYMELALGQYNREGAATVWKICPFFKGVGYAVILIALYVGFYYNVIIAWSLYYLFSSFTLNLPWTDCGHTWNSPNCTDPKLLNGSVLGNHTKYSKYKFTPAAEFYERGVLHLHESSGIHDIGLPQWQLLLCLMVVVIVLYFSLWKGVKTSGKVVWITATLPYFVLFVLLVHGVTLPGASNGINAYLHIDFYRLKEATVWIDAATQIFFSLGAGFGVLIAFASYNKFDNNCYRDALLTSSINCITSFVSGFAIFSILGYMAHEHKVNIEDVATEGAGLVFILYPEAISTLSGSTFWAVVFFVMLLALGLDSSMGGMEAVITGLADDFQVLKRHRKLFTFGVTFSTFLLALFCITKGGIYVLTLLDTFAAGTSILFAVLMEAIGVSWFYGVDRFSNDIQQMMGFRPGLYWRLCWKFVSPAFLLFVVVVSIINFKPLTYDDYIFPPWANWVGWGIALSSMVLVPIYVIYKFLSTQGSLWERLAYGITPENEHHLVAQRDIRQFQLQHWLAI

Mus musculus [16] = test: Antidepressant-like activity in C57BL/6J mouse assessed as increase in average force of fights at 20 mg/kg measured during 6 mins session by tail suspension test; assay type: functional, organism-based
Outline: (§6)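 C57BL/6J male mice (22–26 g), 7–9 per group. Escitalopram in distilled water, i.p. at 10 ml/kg, 30 min before test. Tail suspension on a strain gauge for 6 min, scoring fight force, episode count and immobility below a 0.20 N threshold. One-way ANOVA with Bonferroni.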

Mus musculus [17] = test: Antidepressant-like activity in C57BL/6J mouse assessed as decrease in immobility time at 5 to 20 mg/kg measured during 6 mins session by tail suspension test; assay type: functional, organism-based; outline: as §6
Mus musculus [18] = test: Antidepressant-like activity in Swiss albino mouse assessed as decrease in immobility time at 2.5 mg/kg measured during last 4 mins of 6 mins test by forced swim test relative to control; assay type: functional; design: scale not given: the % may be the effect or the level left; outline: as §5
Mus musculus [19] = test: Antidepressant-like activity in Swiss albino mouse assessed as decrease in immobility time at 0.625 mg/kg measured during last 4 mins of 6 mins test by forced swim test; assay type: functional, organism-based; outline: as §5
Mus musculus [20] = test: Antidepressant-like activity in Swiss albino mouse assessed as decrease in immobility time at 1.25 mg/kg measured during last 4 mins of 6 mins test by forced swim test relative to control; assay type: functional; design: scale not given: the % may be the effect or the level left; outline: as §5

Ratio Ki (Homo sapiens): 65
Ki [2]: 32 nM
Ki [3]: 1350 nM
Ki (D(2) dopamine receptor): 328 nM
Activity [4]: < 10%
Activity [6]: 79%
Ki [9]: 2080 nM
Ki [10]: 268 nM
Kb [14]: 1 nM
Activity [15]: < 10%
SMILES: CC(C)c1ccccc1OCCCN1CCC(NS(=O)(=O)c2ccc(F)cc2)CC1
Activity (Mus musculus [1]): Active
Activity (Rattus norvegicus): Dose-dependent effect
Activity (Mus musculus [5]): Active
Activity (Mus musculus [7]): Non-Toxic
Activity (Mus musculus [8]): 32.6%
Activity (Mus musculus [11]): Active
Activity (Mus musculus [12]): 19 - 53%
Activity (Mus musculus [13]): Active

Ratio Ki (Homo sapiens): 6
Ki [2]: 170 nM
Ki [9]: 962 nM
SMILES: CC(C)c1ccccc1OCC(C)N1CCC(NS(=O)(=O)c2cccc(F)c2)CC1 (stereo not drawn)

SMILES: CN(C)CCC[C@@]1(c2ccc(F)cc2)OCc2cc(C#N)ccc21 [ESCITALOPRAM]
Activity (Mus musculus [16]): Active
Activity (Mus musculus [17]): Active
Activity (Mus musculus [18]): 34%
Activity (Mus musculus [19]): inactive
Activity (Mus musculus [20]): 27%

Ratio Ki (Homo sapiens): 5
Ki [2]: 104 nM
Ki [9]: 506 nM
SMILES: CC(C)c1ccccc1OCC(O)CN1CCC(NS(=O)(=O)c2ccc(F)cc2)CC1 (stereo not drawn)

Ratio Ki (Homo sapiens): 31
Ki [2]: 52 nM
Ki [9]: 1630 nM
SMILES: O=S(=O)(NC1CCN(CCCOc2ccccc2-c2ccccc2)CC1)c1cccc(Cl)c1

Ratio Ki (Homo sapiens): 34
Ki [2]: 52 nM
Ki [9]: 1790 nM
SMILES: CC(C)c1ccccc1OCCCN1CCC(NS(=O)(=O)c2cccc(F)c2)CC1

Ratio Ki (Homo sapiens): 22
Ki [2]: 59 nM
Ki [9]: 1320 nM
SMILES: O=S(=O)(NC1CCN(CC(O)COc2ccccc2-c2ccccc2)CC1)c1ccc(F)cc1 (stereo not drawn)
